Key:
Assay type in all cases: functional
[1] = tested on: Mycobacterium tuberculosis; assay: Antimycobacterial activity against drug-resistant Mycobacterium tuberculosis H37Rv ATCC 2517-infected hollow fiber system based in vitro pharmacokinetic-pharmacodynamic tuberculosis model assessed as concentration needed to achieve 50% maximal killing rate
Method in brief: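 Hollow-fibre system at 37°C under 5% CO2, preconditioned with drug for 3 days. Log-phase bacilli (10 ml of 10^6 CFU/ml) went into the peripheral compartment. […] Drug levels were checked centrally. Peripheral samples were taken daily for 7 days, washed twice in saline and plated on 7H10 agar for CFU.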

[2] = tested on: Mycobacterium tuberculosis; assay: Antimycobacterial activity against drug-resistant Mycobacterium tuberculosis H37Rv ATCC 2517-infected hollow fiber system based in vitro pharmacokinetic-pharmacodynamic tuberculosis model assessed as rate constant for maximal bacterial growth
[3] = tested on: Mycobacterium tuberculosis; assay: Antimycobacterial activity against drug-resistant Mycobacterium tuberculosis H37Rv ATCC 2517-infected hollow fiber system based in vitro pharmacokinetic-pharmacodynamic tuberculosis model assessed as sigmoidicity constant for microbial killing
[4] = tested on: Mycobacterium tuberculosis; assay: Antimycobacterial activity against drug-resistant Mycobacterium tuberculosis H37Rv ATCC 2517-infected hollow fiber system based in vitro pharmacokinetic-pharmacodynamic tuberculosis model assessed as concentration needed to achieve 50% effect on maximal growth rate
[5] = tested on: Mycobacterium tuberculosis; assay: Antimycobacterial activity against drug-resistant Mycobacterium tuberculosis H37Rv ATCC 2517-infected hollow fiber system based in vitro pharmacokinetic-pharmacodynamic tuberculosis model assessed as sigmoidicity constant for drug effect on microbial growth
[6] = tested on: Mycobacterium tuberculosis; assay: Antimycobacterial activity against drug-resistant Mycobacterium tuberculosis H37Rv ATCC 2517-infected hollow fiber system based in vitro pharmacokinetic-pharmacodynamic tuberculosis model assessed as rate constant for maximal bacterial kill

`CO[C@H]1/C=C/O[C@@]2(C)Oc3c(C)c(O)c4c(O)c(c(/C=N/N5CCN(C)CC5)c(O)c4c3C2=O)NC(=O)/C(C)=C\C=C\[C@H](C)[C@H](O)[C@@H](C)[C@@H](O)[C@@H](C)[C@H](OC(C)=O)[C@@H]1C` [RIFAMPIN] was tested, and the C50k [1] was 22.405 mg/L, the Kgmax [2] was 6.195 ×10⁻³ log10CFU/ml/hr and the Hk [3] was 45.326. It also gave a C50g [4] of 2.019 mg/L, a Hg [5] of 4.542 and a Kkmax [6] of 29.379 ×10⁻³ log10CFU/ml/hr.
